Each structure is given as a SMILES string.

Assay [1] deals with Mus musculus. Kind of assay: In vivo lowering of blood glucose levels in diabetic obese ob/ob mice, measuring postprandial blood glucose level on day 3 after 2 hours at 300 uM/kg oral dose. The class given is functional. The essentials:
(§1)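 Adult male C57BL ob/ob mice, fed, grouped (6/group) and matched for blood glucose on day 0; mice under 150 mg/dL excluded. Oral dosing in the morning on days 1-3, vehicle 0.5% CMC with 0.2% Tween-80. Significance versus vehicle.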

Assay [2] concerns Mus musculus. In words: In vivo lowering of blood glucose levels in diabetic obese ob/ob mice, measuring postprandial blood glucose level on day1 after 2 hours at 300 uM/kg oral dose. The class given is functional. The essentials: as §1
Assay [3] has as its system Mus musculus. In words: In vivo lowering of blood glucose levels in diabetic obese ob/ob mice by measuring postprandial blood glucose level on day 3 after 8 hours at 300 uM/kg oral dose. Format: functional. The essentials:
as §1

In assay [4] the test system is Mus musculus. Kind of assay: In vivo lowering of blood glucose levels in diabetic obese ob/ob mice by measuring postprandial blood glucose level on day1 after 4 hours at 300 uM/kg oral dose. The class given is functional. The essentials: as §1
Assay [5] concerns Mus musculus. In words: In vivo lowering of blood glucose levels in diabetic obese ob/ob mice by measuring postprandial blood glucose level on day 3 after 4 hours at 300 uM/kg oral dose. The class given is functional. The essentials: as §1
The nature of assay [6]: lowest concentration at which glucose utilized was greater than or equal to 140% of control value tested in a glucose utilization L6 myocyte in vitro assay. Format: functional, Rattus norvegicus. The essentials:
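Differentiated rat L6 myotubes (day 11 or 13 after plating) exposed 20 h to compound in serum-free DMEM with 15 mM glucose and 1% final DMSO. Tested in quadruplicate at 3, 10, 30, 100, 300 µM. Glucose left in the medium read by glucose oxidase. Value is the lowest concentration giving at least 40% more utilization than control.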

On to `O=C1CC[C@]2(c3ccc4ccccc4c3)O[C@@H](COc3ccc(Cl)cc3)CN12`, for which the Efficacy in assay [1] is listed as 13%; in assay [2] it was -6%; in assay [3] it was 8%; in assay [4], -11%; in assay [5], 7%. The “Lowest effective concentration for glucose utilization ≥140% of control” value in assay [6] was above 300 µM.

On to `O=C1CC[C@]2(c3ccc4ccccc4c3)O[C@H](COc3ccc(Cl)cc3)CN12`, for which the Efficacy in assay [1] is listed as 49%; in assay [2], 21%; in assay [3] it was 39%; in assay [4], 37%; in assay [5] it was 62%. Moreover, the “Lowest effective concentration for glucose utilization ≥140% of control” value in assay [6] came to 30 µM.

For the compound `O=C1CC[C@]2(c3cccnc3)O[C@H](COc3ccc(Cl)cc3)CN12`, the Efficacy was 1% in assay [1]; 22% in assay [2]; 35% in assay [3]; 20% in assay [4]; 22% in assay [5]. Besides, the “Lowest effective concentration for glucose utilization ≥140% of control” value in assay [6] is 300 µM.

In the case of `CC(=O)N1C[C@H](COc2ccc(Cl)cc2)O[C@@H]1c1ccc(Cl)cc1`, the Efficacy in assay [1] is 42%; in assay [2], 10%; in assay [3], 54%; in assay [4], 0%; in assay [5], 54%. In assay [6], the “Lowest effective concentration for glucose utilization ≥140% of control” value is 100 µM.

On to `O=C1CC[C@]2(c3ccc(Cl)cc3)SCCN12`, for which the Efficacy in assay [1] is listed as 57%; in assay [2] it was 16%; in assay [3] it was 68%; in assay [4], 2%; in assay [5] it was 64%. The “Lowest effective concentration for glucose utilization ≥140% of control” value in assay [6] came to 300 µM.

For `O=C1CC[C@]2(c3ccc(Oc4ccccc4)cc3)OCCN12`, the Efficacy in assay [1] is given as -3%; in assay [2], -8%; in assay [3], -4%; in assay [4], 11%; in assay [5], -1%. Also, the “Lowest effective concentration for glucose utilization ≥140% of control” value in assay [6] came to 300 µM.

Take `O=C1CC[C@]2(c3ccc4c(c3)CCc3ccccc3-4)O[C@H](COc3ccc(Cl)cc3)CN12`: the Efficacy is given as 51% in assay [1]; 31% in assay [2]; 45% in assay [3]; 38% in assay [4]; 56% in assay [5]. Besides, the “Lowest effective concentration for glucose utilization ≥140% of control” value in assay [6] was found to be 30 µM.

With `COc1ccc([C@]23CCC(=O)N2C[C@@H](COc2ccc(Cl)cc2)O3)cc1`, the Efficacy is recorded as -5% in assay [1]; -12% in assay [2]; 12% in assay [3]; 3% in assay [4]; -27% in assay [5]. In addition, in assay [6], the “Lowest effective concentration for glucose utilization ≥140% of control” value turned out to be 30 µM.

`O=C1CC[C@]2(c3ccc(F)cc3)O[C@H](COc3ccc(Cl)cc3)CN12`: the Efficacy in assay [1] is recorded as 67%; in assay [2], -2%; in assay [3] it was 38%; in assay [4], 19%; in assay [5], 60%. Also, the “Lowest effective concentration for glucose utilization ≥140% of control” value in assay [6] was found to be 30 µM.

On to `CS(=O)(=O)N1C[C@@H](COc2ccc(Cl)cc2)O[C@@H]1c1ccc(Cl)cc1`, for which the Efficacy is listed as 11% in assay [1]; -10% in assay [2]; 22% in assay [3]; 18% in assay [4]; 55% in assay [5]. Also, the “Lowest effective concentration for glucose utilization ≥140% of control” value in assay [6] turned out to be 30 µM.

As to `CC(C)C(=O)N1C[C@H](COc2ccc(Cl)cc2)O[C@@H]1c1ccc(Cl)c(Cl)c1`, the Efficacy was determined as 20% in assay [1]; 32% in assay [2]; 6% in assay [3]; 21% in assay [4]; 24% in assay [5]. Also, in assay [6], the “Lowest effective concentration for glucose utilization ≥140% of control” value came out at 30 µM.

Turning to `O=C1CC[C@]2(c3ccc4oc5ccccc5c4c3)O[C@H](COc3ccc(Cl)cc3)CN12`, the Efficacy in assay [1] is on record as 8%; in assay [2], -25%; in assay [3] it was 7%; in assay [4], -43%; in assay [5], 16%. For the same compound, the “Lowest effective concentration for glucose utilization ≥140% of control” value in assay [6] stood at 30 µM.

In the case of `CC(C)(O)c1cc(-c2ccc(Oc3ccccc3)cc2)no1`, the Efficacy is 61% in assay [1]; 6% in assay [2]; 55% in assay [3]; -2% in assay [4]; 60% in assay [5]. Further, the “Lowest effective concentration for glucose utilization ≥140% of control” value in assay [6] is 30 µM.

In the case of `OCc1cc(-c2ccc(Cl)cc2)no1`, the Efficacy in assay [1] was 61%; in assay [2], -3%; in assay [3] it was 34%; in assay [4], -1%; in assay [5], 53%. Moreover, the “Lowest effective concentration for glucose utilization ≥140% of control” value in assay [6] came to 100 µM.

With `O=C1CC[C@]2(c3ccc(Cl)cc3)OCCN12`, the Efficacy is 23% in assay [1]; 21% in assay [2]; 11% in assay [3]; 7% in assay [4]; 28% in assay [5]. In addition, the “Lowest effective concentration for glucose utilization ≥140% of control” value in assay [6] is above 1000 µM.

Consider `CC(=O)N1C[C@@H](COc2ccc(Cl)cc2)O[C@@H]1c1ccc(Cl)c(Cl)c1`, for which the Efficacy in assay [1] was 69%; in assay [2], 8%; in assay [3] it was 61%; in assay [4], 26%; in assay [5] it was 70%. In addition, in assay [6], the “Lowest effective concentration for glucose utilization ≥140% of control” value was found to be 30 µM.

`O=C1CC[C@]2(c3ccc(-c4ccccc4)cc3)O[C@H](COc3ccc(Cl)cc3)CN12`: the Efficacy in assay [1] is on record as 20%; in assay [2], 16%; in assay [3], 7%; in assay [4] it was 17%; in assay [5], 35%. Further, in assay [6], the “Lowest effective concentration for glucose utilization ≥140% of control” value came out at 10 µM.

Take `CS(=O)(=O)N1C[C@H](COc2ccc(Cl)cc2)O[C@@H]1c1ccc(Cl)cc1`: the Efficacy in assay [1] was 35%; in assay [2], -12%; in assay [3] it was 29%; in assay [4], -4%; in assay [5], 59%. The “Lowest effective concentration for glucose utilization ≥140% of control” value in assay [6] came to 100 µM.

As to `O=C1CC[C@]2(c3ccc(Cl)cc3)S[C@H](COc3ccc(Cl)cc3)CN12`, the Efficacy in assay [1] is recorded as -11%; in assay [2], 28%; in assay [3], 11%; in assay [4], 14%; in assay [5], 9%. Moreover, the “Lowest effective concentration for glucose utilization ≥140% of control” value in assay [6] is above 300 µM.

In the case of `O=C1CC[C@]2(c3ccc(Cl)cc3)S[C@@H](COc3ccc(Cl)cc3)CN12`, the Efficacy in assay [1] turned out to be 44%; in assay [2] it was 9%; in assay [3], 35%; in assay [4] it was 3%; in assay [5], 48%. In addition, the “Lowest effective concentration for glucose utilization ≥140% of control” value in assay [6] was 10 µM.

Consider `COc1ccc(OC[C@@H]2CN3C(=O)CC[C@]3(c3ccc(Cl)cc3)O2)cc1`, for which the Efficacy is -19% in assay [1]; -17% in assay [2]; -28% in assay [3]; -20% in assay [4]; -8% in assay [5]. Besides, the “Lowest effective concentration for glucose utilization ≥140% of control” value in assay [6] stood at 100 µM.

On to `COC(=O)N1C[C@H](COc2ccc(Cl)cc2)O[C@@H]1c1ccc(Cl)c(Cl)c1`, for which the Efficacy in assay [1] was 25%; in assay [2], 13%; in assay [3], -9%; in assay [4], 40%; in assay [5], 19%. The “Lowest effective concentration for glucose utilization ≥140% of control” value in assay [6] stood at 30 µM.

With `OCc1cc(-c2ccc(Oc3ccccc3)cc2)no1`, the Efficacy is on record as 56% in assay [1]; 14% in assay [2]; 24% in assay [3]; 15% in assay [4]; 14% in assay [5]. The “Lowest effective concentration for glucose utilization ≥140% of control” value in assay [6] was 30 µM.

For `O=C1CC[C@]2(c3ccncc3)O[C@@H](COc3ccc(Cl)cc3)CN12`, the “Lowest effective concentration for glucose utilization ≥140% of control” value in assay [6] was 100 µM.

As for `CC(=O)N1C[C@@H](COc2ccc(Cl)cc2)O[C@@H]1c1ccc(Cl)c(C(F)(F)F)c1`, the “Lowest effective concentration for glucose utilization ≥140% of control” value in assay [6] was 30 µM.

For `O=C1CC[C@]2(c3ccc4oc5ccccc5c4c3)O[C@@H](COc3ccc(Cl)cc3)CN12`, the “Lowest effective concentration for glucose utilization ≥140% of control” value in assay [6] is above 300 µM.

As for `C=CCOC[C@@H]1CN2C(=O)CC[C@]2(c2ccc(Cl)cc2)O1`, the “Lowest effective concentration for glucose utilization ≥140% of control” value in assay [6] is above 300 µM.

For the compound `CC(C)(C)[C@]12CCC(=O)N1C[C@@H](COc1ccc(Cl)cc1)O2`, the “Lowest effective concentration for glucose utilization ≥140% of control” value in assay [6] is above 300 µM.

Regarding `CC(=O)N(C[C@@H]1CN2C(=O)CC[C@]2(c2ccc(Cl)cc2)O1)c1ccc(Cl)cc1`, the “Lowest effective concentration for glucose utilization ≥140% of control” value in assay [6] is above 300 µM.

`COc1ccc([C@]23CCC(=O)N2C[C@H](COc2ccc(Cl)cc2)O3)cc1`: the “Lowest effective concentration for glucose utilization ≥140% of control” value in assay [6] was above 300 µM.
